Screening results from PubChem BioAssay.
PPC-1+TRAIL kill = compounds killing PPC-1 cancer cells with TRAIL present, primary screen, TRAIL potentiator project, ATPLite luminescence, uHTS; actives 0.41% (n = 220,000); cell killing (% activity), % at 4 µM or 5 µM; PPC-1 cells + TRAIL, ATPLite viability luminescence;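 active means cell killing above 50% in the first pass at 4 µM, then a duplicate retest at 5 µM averaging 50% or more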
PKD1 kinase inh = inhibitors of human PKD1 kinase, biochemical, fluorescence polarization; inhibition, % (concentration not given with the values); Serine/threonine-protein kinase D1 (Homo sapiens), Q15139; PKD1 kinase fluorescence polarization assay; actives 0.056% (n = 200,000); in the data active means inhibition above about 50%
Wee1 degr inh = Wee1 degradation inhibitors, primary screen, cell-based, HeLa, Wee1K328M-luciferase, luminescence; reporter increase, % at 5 µM; HeLa Luc-Wee1K328M stability; 100% = proteasome inhibitor MG132 effect; AID 1321, 2008; actives 1.2% (n = 220,000); Wee1-like protein kinase (Homo sapiens), P30291;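 active means activation above the mean of all tested compounds plus 3 SD, set per screening run, cut at about 8.8% in these data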;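 further: cells exposed to compound for 20 h before luminescence read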
Target sequence (P30291 whole entry K328M): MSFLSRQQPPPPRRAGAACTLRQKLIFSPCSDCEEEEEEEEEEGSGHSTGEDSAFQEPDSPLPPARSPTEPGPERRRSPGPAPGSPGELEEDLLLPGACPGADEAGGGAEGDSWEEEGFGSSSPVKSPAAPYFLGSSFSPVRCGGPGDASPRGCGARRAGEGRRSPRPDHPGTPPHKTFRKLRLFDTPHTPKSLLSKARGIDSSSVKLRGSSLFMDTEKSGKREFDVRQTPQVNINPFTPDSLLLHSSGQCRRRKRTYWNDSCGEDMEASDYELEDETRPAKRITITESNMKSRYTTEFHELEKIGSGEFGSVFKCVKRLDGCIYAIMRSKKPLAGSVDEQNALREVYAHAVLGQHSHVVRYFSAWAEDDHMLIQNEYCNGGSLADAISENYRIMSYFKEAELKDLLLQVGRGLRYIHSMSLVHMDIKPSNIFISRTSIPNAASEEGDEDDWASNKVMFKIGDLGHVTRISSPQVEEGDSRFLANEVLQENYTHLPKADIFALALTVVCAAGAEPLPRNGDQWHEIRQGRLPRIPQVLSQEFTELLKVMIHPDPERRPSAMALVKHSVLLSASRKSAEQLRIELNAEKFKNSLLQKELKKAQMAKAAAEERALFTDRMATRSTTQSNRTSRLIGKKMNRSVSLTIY
FLuc inh counter = firefly luciferase enzyme inhibitors, primary screen, artefact control for luciferase-based inhibitor screens, biochemical, luminescence, ATPLite | Luciferin 4-monooxygenase (Photinus pyralis), P08659 | 10 min | inhibition, % at 10 µM | actives 1.5% (n = 200,000);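 active means inhibition above about 50% when tested at 10 µM, limit read from the data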
FLuc stim CS = FLuc activators, initial screening, artefact control for FLuc-dependent activation tests, biochemical, ATPlite luminescence; AID 1027, 2008; Luciferin 4-monooxygenase (Photinus pyralis), P08659; ATPlite luciferase biochemical, 10 min; 0 = ATP-free wells, 1 = DMSO control; 200,000 tested, under 10 active; activation factor at 10 µM;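 active means luciferase activation factor, scaled between plate controls, of at least 2 with compound at 10 µM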
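System: Luciferase/luciferin detection reagent, cell-free biochemical luciferase assay | Medium: PBS buffer for ATP | Dosing: Test compounds dosed from 2 mM stocks in 100% DMSO | Timing: 10 min at ambient temperature | Signal: Luminescence measurement of luciferase light output | Evaluation: Luciferase activation, seen as luminescence increase over controls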
C8 TRAIL sens = viability loss with TRAIL in NB7+C8 cells, primary screen, TRAIL sensitizer project, cell-based, ATPlite luminescence. actives 1% (n = 360,000). inhibition (viability loss, TRAIL sensitization), % at 10 µM;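 active means compounds causing at least 50% loss of cell viability in the single-dose screen, relative to plate controls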
A number is an active result; - = inactive; . = not tested or not shown. A selection: hits, their analogues and other compounds. The true share with any hit is near 2.2%.

SMILES | PPC-1+TRAIL kill | PKD1 kinase inh | Wee1 degr inh | FLuc inh counter | FLuc stim CS | C8 TRAIL sens
Cc1ccc2c(c1C)-c1c(ccc(C)c1C)C(=O)C2=O | . | . | . | . | . | 58.1
CCc1ccc(-c2nc(SCC(=O)NC3CC3)n[nH]2)cc1 | . | . | . | . | . | -
Cc1cccc(Nc2nc(-c3c(C)nc4ccccn34)cs2)c1 | - | - | - | - | - | -
COc1ccc(N2CCN(C(=O)c3ccc(NC(=O)C4=CSCCO4)cc3)CC2)cc1 | . | . | . | . | . | -
CC1(C)N=C(N)N=C(N)N1c1ccc(Oc2ccc(Cl)cc2)c(Cl)c1 | . | . | . | . | . | 58
CC(=C/C(=O)O)/C=C/c1ccc([N+](=O)[O-])cc1 | - | - | 11 | - | - | -
O=C(Nc1ccc(-c2nc3ccccc3[nH]2)cc1)c1c(F)c(F)c(F)c(F)c1F | - | - | - | - | - | -
Cc1ccc(C(=O)/C=C2\NCC(C)NC2=O)cc1 (configuration not stated) | - | - | - | 69 | - | -
NNC(=O)CCn1c2ccccc2c2ccccc21 | - | - | - | - | - | -
C=C(C)C(=O)Nc1ccc2nn(-c3ccccc3O)nc2c1 | . | . | . | . | . | -
O=C(Cc1ccc(Cl)cc1)NCCCNC(=O)c1cccnc1 | . | . | . | . | . | -
N#Cc1c(NC(=O)c2nc3ncccn3n2)sc2c1CCCCC2 | - | - | - | 57 | - | -
C=CCNC(=O)/C(C#N)=C/c1ccc2c(c1)OCCO2 | - | - | - | 50 | - | -
COc1cccc(C2C(C(N)=O)=C(C)Nc3nc(CCCO)nn32)c1 (configuration not stated) | . | . | . | . | . | -
Cc1n[nH]c(C)c1C(=O)CC1(O)C(=O)N(CCc2ccccc2)c2ccc(Cl)cc21 (configuration not stated) | - | - | 10.0 | - | - | -
Cc1cc(C(=O)NNC(=O)Cc2ccc(Cl)c(Cl)c2)c(C)o1 | . | . | . | . | . | -
c1ccc2c(c1)CCN(C1=Nc3cccc4cccc1c34)C2 | - | - | - | 52 | - | -
O=C(Nc1ccc(CN2CCOCC2)cc1)c1ccccc1F | - | - | - | - | - | -
COC(=O)CC1C(=O)NCCN1C(=S)NC(=O)c1sc2ccccc2c1Cl (configuration not stated) | - | - | 10.3 | - | - | -
CCc1cc(=O)oc2cc(C)cc(OCC(C)=O)c12 | - | . | 10.5 | . | . | -
COc1ccc(N(CC(=O)NC2CC3CCC2C3)S(=O)(=O)c2ccccc2)cc1Cl (configuration not stated) | . | . | . | . | . | -
COc1ccc(/C=C/c2nc3ccccc3n2Cc2ccccc2OC)cc1 | - | - | - | 87.5 | - | 77.6
O=C(c1ccc(Cl)cc1)c1cnc(Nc2ccccc2Cl)s1 | - | - | - | 58.3 | - | -
C=CCOC(=O)C1=C[C@@H](c2coc3ccccc3c2=O)C[C@@H](OCCCCO)O1 | . | . | . | . | . | -
Cc1cc(NC(=O)CCC(=O)NNC(=O)c2ccc(C(C)(C)C)cc2)no1 | - | - | - | 78 | - | -
SMILES | PPC-1+TRAIL kill | PKD1 kinase inh | Wee1 degr inh | FLuc inh counter | FLuc stim CS | C8 TRAIL sens
CC1Cc2cc(S(=O)(=O)N3CCC(C(=O)N4CCN(c5ccccc5F)CC4)CC3)ccc2N1C(=O)C1CC1 (configuration not stated) | . | . | . | . | . | -
CCOc1cc(/C=N\NC(=O)c2ccc(NC(=O)C(C)(C)C)cc2)ccc1OC(=O)c1ccc(C)cc1 | - | - | - | - | - | -
Cc1ccc(/C=N/NC(=O)c2ccncc2)s1 | - | . | - | . | . | -
CC1CCc2nc(NC(=O)Nc3ccc4c(c3)OCO4)sc2C1 (configuration not stated) | - | - | - | 53 | - | -
CCN1CCN(CC(=O)Nc2ccc(N(C)C)cc2)CC1 | . | . | . | . | . | -
O=C(O)CC12CC3CC(C1)CC(n1ncc(NCc4ccccc4Cl)c(Cl)c1=O)(C3)C2 | - | . | - | . | . | -
COc1ccc(NC(=O)Nc2ccc3nccnc3c2)cc1 | - | - | - | 57 | - | -
O=C(N/N=C/c1coc2ccccc2c1=O)c1cn(-c2ccccc2)nc1-c1ccccc1 | - | - | 10.0 | - | - | -
Cn1c(N)c(C(=O)c2ccc(F)cc2F)c(=O)n(C)c1=O | - | - | - | - | - | -
Cc1ccc(C(=O)Nc2ccc3c(c2)OCCO3)cc1 | . | . | . | . | . | 84
NC(=O)CSc1nc(C2CC2)nc2sc3c(c12)CCCC3 | - | - | - | 52 | - | -
COc1ccc(NC(=O)CCCc2nc3ccccc3c(=O)[nH]2)cc1Cl | . | . | . | . | . | -
c1ccc(-c2cc(-c3cc(-c4ccccc4)on3)no2)cc1 | . | . | . | . | . | -
CCc1nc2ccc(C(=O)NCCCn3ccnc3)cn2c1N(C)C(=O)C1CCCCC1 | . | . | . | . | . | -
COc1ccc(NC(=O)Nc2ccc3nonc3c2)cc1 | - | . | - | . | . | -
CC(=O)c1sc(NC(=O)c2cccc(N3C(=O)CCC3=O)c2)nc1-c1ccccc1 | . | . | . | . | . | -
Cc1ccc(NC(=O)CSc2nn(-c3ccccc3)c(=S)s2)cc1S(=O)(=O)N(C)C | - | - | - | - | - | 66
Cc1ccc(-c2cc(C(F)(F)F)n3ncc(C(=O)N4CCN(C)CC4)c3n2)cc1 | - | - | 9.2 | - | - | -
C=CCn1c(/N=C/c2ccc(N(C)C)cc2)nc2ccccc21 | - | - | - | 93.9 | - | -
c1csc(-c2ccc(N3CCOCC3)nn2)c1 | . | . | . | . | . | 60
CCOC(=O)c1c(NC(=O)COC(=O)c2nc(Cl)ccc2Cl)sc(C(=O)NC)c1C | . | . | . | . | . | -
CC(O)CNc1ncnc2nc[nH]c12 (configuration not stated) | - | - | - | - | - | -
CCOC(=O)C1CCCN(C(=O)/C(=C/c2ccco2)NC(=O)c2ccccc2)C1 (configuration not stated) | . | . | . | . | . | -
CC(=O)c1cccc(S(=O)(=O)N2CCC(C(=O)Oc3ccc(-c4nnco4)cc3)CC2)c1 | . | . | . | . | . | -
O=C(NC(=S)Nc1ccc(N2CCOCC2)c(Cl)c1)c1cccs1 | - | - | - | - | - | -
O=C(Nc1ccc(Cl)c(Cl)c1)Nc1ccccc1C(=O)O | - | - | - | 67 | - | 63
CNC[C@H](CC1CCCCC1)NC[C@H](Cc1ccccc1)NCCC12CC3CC(CC(C3)C1)C2 | . | . | . | . | . | 96
CC(=O)c1cccc(NC(=O)c2cc3ccccn3n2)c1 | - | - | - | 71.7 | - | -
CCCCCCCN(C(=O)CCl)c1ccccc1C | - | - | - | - | - | 88
O=C(C1COc2ccccc2O1)N1CCN(c2ccc([N+](=O)[O-])cc2)CC1 (configuration not stated) | . | . | . | . | . | -
